Results reported in ChEMBL document CHEMBL1949528, “New inhibitor of 3-phosphoinositide dependent protein kinase-1 identified from virtual screening” (Bioorg Med Chem Lett, 2012).

Columns and labels:
[1] = molecular target: T1, 3-phosphoinositide-dependent protein kinase 1 (Homo sapiens, UniProt O15530); assay: Inhibition of recombinant PDK1 using P2925 peptide as substrate by fluorescence polarization assay
T1 sequence (O15530 whole entry): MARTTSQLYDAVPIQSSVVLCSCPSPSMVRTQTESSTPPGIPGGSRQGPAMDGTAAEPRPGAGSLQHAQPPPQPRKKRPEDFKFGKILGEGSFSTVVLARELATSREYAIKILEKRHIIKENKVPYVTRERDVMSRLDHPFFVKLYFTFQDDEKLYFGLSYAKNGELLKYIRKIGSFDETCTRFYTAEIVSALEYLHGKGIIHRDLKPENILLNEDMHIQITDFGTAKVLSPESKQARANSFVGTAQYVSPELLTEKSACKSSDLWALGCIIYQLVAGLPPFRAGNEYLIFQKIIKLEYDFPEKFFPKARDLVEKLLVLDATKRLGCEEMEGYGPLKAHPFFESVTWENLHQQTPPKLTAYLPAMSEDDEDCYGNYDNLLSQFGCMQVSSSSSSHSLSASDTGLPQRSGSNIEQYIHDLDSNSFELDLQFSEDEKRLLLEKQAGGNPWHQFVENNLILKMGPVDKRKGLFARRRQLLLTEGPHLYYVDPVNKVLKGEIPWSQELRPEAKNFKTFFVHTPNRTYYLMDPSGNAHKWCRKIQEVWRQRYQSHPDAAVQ
In short: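 A fluorescence polarization kit assay. Recombinant PDK1 phosphorylates the substrate peptide with DMSO or inhibitor present. The phosphopeptide formed competes with a fluorescein-labeled phosphopeptide tracer for an anti-phosphothreonine antibody, and polarization is then read on a plate reader. A standard reference inhibitor was run alongside.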

RPMI-8226 = assay: Growth inhibition of human RPMI8226 cells after 48 hrs by sulforhodamine B assay; assay type: functional; conditions: RPMI-8226, 48 h
In short: (§1)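 Run in the NCI-DTP 60-cell-line screen. Cells were exposed for 48 h to at least five 10-fold dilutions (0.01 to 100 μM). Cell growth was estimated by sulforhodamine B protein staining. Percentage growth at each level was taken from absorbances at time zero (Tz), of the untreated control (C) and of treated cells (Ti), as [(Ti-Tz)/(C-Tz)]*100.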

HOP-92 = assay: Growth inhibition of human HOP92 cells after 48 hrs by sulforhodamine B assay; assay type: functional; conditions: HOP-92, 48 h; in short: as §1
KM12 = assay: Growth inhibition of human KM12 cells after 48 hrs by sulforhodamine B assay; assay type: functional; conditions: KM12, 48 h; in short: as §1
SF-268 = assay: Growth inhibition of human SF268 cells after 48 hrs by sulforhodamine B assay; assay type: functional; conditions: SF-268, 48 h; in short: as §1
SF-295 = assay: Growth inhibition of human SF295 cells after 48 hrs by sulforhodamine B assay; assay type: functional; conditions: SF-295, 48 h; in short: as §1
U-251 = assay: Growth inhibition of human U251 cells after 48 hrs by sulforhodamine B assay; assay type: functional; conditions: U-251, 48 h; in short: as §1
LOX IMVI = assay: Growth inhibition of human LOXIMVI cells after 48 hrs by sulforhodamine B assay; assay type: functional; in short: as §1
OVCAR-3 = assay: Growth inhibition of human OVCAR3 cells after 48 hrs by sulforhodamine B assay; assay type: functional; conditions: OVCAR-3, 48 h; in short: as §1
RXF 393 = assay: Growth inhibition of human RXF393 cells after 48 hrs by sulforhodamine B assay; assay type: functional; conditions: RXF 393, 48 h; in short: as §1
PC-3 = assay: Growth inhibition of human PC3 cells after 48 hrs by sulforhodamine B assay; assay type: functional; conditions: PC-3, 48 h; in short: as §1
DU-145 = assay: Growth inhibition of human DU145 cells after 48 hrs by sulforhodamine B assay; assay type: functional; conditions: DU-145, 48 h; in short: as §1
Hs-578T [2] = assay: Growth inhibition of human Hs578T cells after 48 hrs by sulforhodamine B assay; assay type: functional; in short: as §1
Hs-578T [3] = assay: Growth inhibition of human Hs578T cells at 10 uM after 48 hrs by sulforhodamine B assay; assay type: functional; conditions: read-out: GI
In short: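 A single-concentration NCI-DTP test at 10 μM, run two times. After 48 h exposure, growth was read by sulforhodamine B staining and expressed as percentage growth, [(Ti-Tz)/(C-Tz)]*100, against time-zero and untreated-control absorbances. Growth inhibition is reported as 100 minus percentage growth.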

CCOC(=O)c1ccc(Nc2cc(C)nc(Nc3ccc(C(=O)OCC)cc3)n2)cc1
IC50 [1]: 0.2 µM
GI50 (RPMI-8226): 3.54 µM
GI50 (HOP-92): 3.25 µM
GI50 (KM12): 3.62 µM
GI50 (SF-268): 3.8 µM
GI50 (SF-295): 8.64 µM
GI50 (U-251): 9.88 µM
GI50 (LOX IMVI): 7.24 µM
GI50 (OVCAR-3): 2.02 µM
GI50 (RXF 393): 5.05 µM
GI50 (PC-3): 6.02 µM
GI50 (DU-145): 5.39 µM
GI50 (Hs-578T [2]): < 10 µM
inhibition of growth at 10 µM (Hs-578T [3]): 67%
